Experimental data from paper PMC2555998 (The Journal of Biological Chemistry, 2008).
Where no end group is shown, it is not given here.

Key:
CaM = CaM (Homo sapiens, UniProt P0DP23); assay: Ca^2+ dissociation kinetics of CaM complexes with Cx32 peptides; assay type: binding; conditions: for relative amplitude A1 (EF1) / relative amplitude A2 (EF2) / relative amplitude A3 (EF3) / relative amplitude A4 (EF4): Table 3, CaM + C-terminal peptide, n = 3 (208-226), 2 (208-227)
Method in brief: (§1)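 Human liver wild-type CaM and the EF-hand mutants CaM12 (D22A/D58A) and CaM34 (D95A/D131A) were expressed in E. coli and HPLC-purified, EGTA-free. In stopped flow, 90 µM quin 2 with no added Ca2+ was mixed with 3 µM CaM or CaM·peptide in 50 µM Ca2+ buffer (mixing-chamber concentrations). Buffer was 50 mM K+-PIPES pH 7.0, 100 mM KCl, 2 mM MgCl2.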

CaM12 (D22A/D58A CaM) = CaM12 (D22A/D58A CaM) (Homo sapiens, UniProt P0DP23, D23A/D59A); assay: Ca^2+ dissociation kinetics of CaM12 complexes with Cx32 peptides; assay type: binding; conditions: n = 1; for k4 (EF4, C-terminal CaM lobe) / relative amplitude A3 (EF3) / relative amplitude A4 (EF4): Table 3, CaM12 + C-terminal peptide; for k4 (EF4, C-terminal CaM lobe): 21 °C
Method in brief: as §1

CaM34 (D95A/D131A CaM) = CaM34 (D95A/D131A CaM) (Homo sapiens, UniProt P0DP23, D132A/D96A); assay: Ca^2+ dissociation kinetics of CaM34 complexes with Cx32 peptides; assay type: binding; conditions: Table 3, CaM34 + C-terminal peptide, n = 2; for k2 (EF2, N-terminal CaM lobe): 10 μM peptide, 21 °C, mean ± S.D.
TA-CaM = conditions: cited from earlier work
DA-CaM [1] = target: T1, DA-CaM (Homo sapiens, UniProt P0DP23, T111C/T35C); assay: Conformation of CaM in peptide complexes: donor quenching of DA-CaM; assay type: binding; conditions: 433 nM DA-CaM, 0.5 mM CaCl2; further addition of 4.4 μM peptide
Method in brief: (§2)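 DA-CaM was made from T34C/T110C CaM randomly labeled with IAEDANS (donor) and DDP (quencher), then HPLC-fractionated into lobe-specific labeled species. Equilibrium titration used increasing peptide concentrations on a spectrofluorimeter. Donor quenching indicated CaM compactness in the complex, and Kd came from fitting the binding data.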

AEDANS-T34C/T110C-CaM = AEDANS-T34C/T110C-CaM (Homo sapiens, UniProt P0DP23, T111C/T35C); assay: Equilibrium fluorescence titration of AEDANS-T34C/T110C-CaM with Cx32 208–226; assay type: binding
DA-CaM [2] = target: T1, DA-CaM; assay: Equilibrium fluorescence titration of DA-CaM with Cx32 1–19; assay type: binding
Method in brief: as §2

[3] = Ca^2+ dissociation kinetics of CaM and mutant CaMs without peptide; assay type: binding; conditions: no peptide; calibration of ΔRF per site
Method in brief: as §1

[4] = cited from earlier work

Row | Substance | relative amplitude A1 (EF1) (CaM) | relative amplitude A2 (EF2) (CaM) | relative amplitude A3 (EF3) (CaM) | relative amplitude A4 (EF4) (CaM) | k4 (EF4, C-terminal CaM lobe) (CaM12 (D22A/D58A CaM); 10 μM peptide) [s⁻¹] | relative amplitude A3 (EF3) (CaM12 (D22A/D58A CaM)) | relative amplitude A4 (EF4) (CaM12 (D22A/D58A CaM)) | k2 (EF2, N-terminal CaM lobe) (CaM34 (D95A/D131A CaM)) [s⁻¹] | other results
1 | Ac-EVVYLIIRACARRAQRRSNP-NH2 [Cx32 208–227] | 0.5 | 1.5 | 1 | 1 | 3.1 ± 0.1 | 0.5 | 1 | 169 ± 5.6 | involvement of the N-lobe EF hand binding (CaM; CaM complex, 10 μM peptide): 50%; relative affinity for CaM, in words (CaM; compared with 208–226 peptide): higher affinity for CaM than the 208–226 peptide; rate constant for both C-lobe EF hands of CaM12·peptide complex (CaM12 (D22A/D58A CaM); 10 μM peptide): 3.1 ± 0.1 s^–1; relative amplitude A1 (EF1) (CaM34 (D95A/D131A CaM)): 0.5; relative amplitude A2 (EF2) (CaM34 (D95A/D131A CaM)): 1
2 | Cx32 1–21: peptide, consisting of residues 1–21, which represents the N-terminal tail CaM-binding domain of Cx32 | – | – | – | – | – | – | – | – | Kd (TA-CaM; TA-CaM (Lys75-modified fluorescent CaM), Ca^2+-dependent): 0.027 µM
3 | Cx32 216–230: peptide representing residues 216–230 of the Cx32 C-terminal tail (ACARRAQRRSNPPSR; UniProt P08034 216-230, looked up, fragment) | – | – | – | – | – | – | – | – | relative affinity for CaM, in words (TA-CaM; compared with 208–226 peptide): higher affinity than the 208–226 peptide
4 | EVVYLIIRACARRAQRRSN [Cx32 208–226] | 1 | 1 | 1 | 1 | 1.6 ± 0.1 | 1 | 1 | 173 ± 0.4 | donor AEDANS fluorescence on increasing the peptide concentration (DA-CaM [1]): a blue shift was seen in the donor AEDANS fluorescence; Kd (AEDANS-T34C/T110C-CaM): 3.45 ± 1.09 µM; increase in fluorescence on peptide binding (fold) (AEDANS-T34C/T110C-CaM; donor-only labeled probe AEDANS-T34C/T110C-CaM): 2.5 fold
5 | MNWTGLYTLLSGVNRHSTA [Cx32 1–19] | – | – | – | – | – | – | – | – | Kd (DA-CaM [2]): 1.14 ± 0.1 µM
6 | calmodulin [CaM] | – | – | – | – | – | – | – | – | ΔRF of two measurable (C-lobe) sites [3]: 0.08; higher Ca^2+ affinity of the C-terminal lobe of apo CaM (fold) ([4]; Ca^2+-free (apo) CaM, C-lobe vs N-lobe): about 5 fold; Ca^2+ dissociation from the two N-terminal lobe sites, estimated ([4]; no peptide): ~1000 s^–1
